# Screening data deposited in PubChem by several laboratories.
# RTF Ca sens inh: cardiac RTF calcium desensitization. P19429+P45379. 0.12% of 340,000 active. inhibition, % at 7.15 µM. IANBD-labeled cardiac RTF, Ca2+ fluorescence;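 active = inhibition above the mean inhibition of all tested compounds plus 3 SD, cut at about 17% in these data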;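 note: assay run at fixed EC70 calcium of 1.6 mM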
# RTF Ca sens act: cardiac RTF calcium sensitization. P19429+P45379. IANBD-labeled TnC RTF fluorescence at EC20 calcium; 0% EC20 calcium, 100% full calcium. activation, % at 7.2 µM. 0.24% of 340,000 active. AID 493008;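 active = activation above the mean over all tested compounds plus 3 SD, cut at about 30% in these data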;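 note: rise in fluorescence read as greater calcium sensitivity of cardiac thin filaments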
# Tn7 DDE FP: DD(E)-Tn7 binding inhibition, primary FP screen; P02675; FP displacement of FITC-Tn7 peptide from fibrin DD(E); 0% = median of compound wells per plate; inhibition, % at 8.3 µM; 0.13% of 370,000 active;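 active = inhibition above the mean of compounds falling within the control limits plus 3 SD of them, cut at about 14% in these data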;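 note: 0% = plate median of compound wells and 100% = 10 µM Aha-Tn7 peptide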
# Target sequence (P02675 whole entry, looked up): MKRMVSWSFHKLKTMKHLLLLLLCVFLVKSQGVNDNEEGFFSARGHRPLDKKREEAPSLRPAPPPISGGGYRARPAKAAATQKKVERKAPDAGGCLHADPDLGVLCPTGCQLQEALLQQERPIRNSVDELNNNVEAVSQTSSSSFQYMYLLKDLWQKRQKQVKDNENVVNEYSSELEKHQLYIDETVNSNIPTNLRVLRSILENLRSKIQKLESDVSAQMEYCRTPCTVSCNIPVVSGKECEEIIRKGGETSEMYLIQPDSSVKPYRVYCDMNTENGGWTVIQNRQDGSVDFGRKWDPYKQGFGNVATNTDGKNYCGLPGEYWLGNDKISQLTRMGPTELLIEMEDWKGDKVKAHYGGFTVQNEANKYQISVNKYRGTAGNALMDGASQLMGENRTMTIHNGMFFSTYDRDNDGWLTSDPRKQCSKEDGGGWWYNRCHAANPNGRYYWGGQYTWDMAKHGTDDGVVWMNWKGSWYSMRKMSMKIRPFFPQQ
#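 Assay system: human fibrin DD(E) protein / Input: 2 µM fibrin DD(E) / Benchmarks: high control of 10 µM Aha-Tn7 peptide / Measured by: fluorescence polarization of the labelled Tn7 tracer / Medium: Tris buffer with calcium and detergent, pH 7.8 / Timing: 10 min compound pre-incubation, 3 h probe incubation at room temperature / Repeats: one replicate per compound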
# CRFBP-R2 block: antagonists of CRF-binding protein/CRF-R2 receptor complex; AID 588475; inhibition, % at 11.8 µM; 0.59% of 350,000 active; HEK293 CRF-R2/CRF-BP, CRF-induced calcium fluorescence;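 active = inhibition of the ligand-induced calcium signal above about 50% at the single tested concentration, limit read from the data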
# Tn6 DDE FP: DD(E)-Tn6 binding inhibition, primary FP screen; Fibrin DD(E) TRITC-Tn6 fluorescence polarization displacement; inhibition, % at 8.3 µM; 0.21% of 370,000 active; AID 720509;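 active = inhibition above a per-campaign cutoff: mean of compounds within control limits plus 3 SD, cut at about 15% in these data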;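 note: 0% = median of all compound wells on the plate and 100% = blocking peptide control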
# CRFBP-R2 agonist: agonists of human CRF-binding protein/CRF-R2 receptor complex | 0.46% of 350,000 active | HEK293 CRF-R2/CRF-BP, calcium dye fluorescence (FLIPR); percent of saturating CRF peptide response | AID 588473 | activation, % at 13.2 µM;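 active = activation of at least 50%, plus an integration ratio under a set limit after plate pattern correction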;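 note: plate controls were neutral control wells without compound for no effect and CRF at EC100 for full effect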
# Numbers without * were called inactive; x = not tested or not shown; ! = a repeat was not active. Most compounds without a hit are left out; they make up all but 1.4% or so of the library.
SMILES,RTF Ca sens inh,RTF Ca sens act,Tn7 DDE FP,CRFBP-R2 block,Tn6 DDE FP,CRFBP-R2 agonist
CCN(c1ccc(N=Cc2c(O)n(Cc3ccc(OC)cc3)c(=O)c3ccccc23)cc1)C(C)C,-27.6,418.1*,-8.0,-98.7,1.3,126.9*
NC(=O)CSc1nnnn1-c1ccc2c(c1)OCCO2,-4.2,-4.8,-6.5,81.2*,-7.4,0.9
Cc1ccc(NC(=O)Cc2cccc(OC(F)(F)F)c2)c(S(=O)(=O)N2CCOCC2)c1,x,x,-1.4,x,4.5,x
N#C/C(=C\c1ccc(N2CCOCC2)o1)C(=O)NCCc1ccccc1,-88.2,64.5*,-22.0,-297.2,-3.5,200.1*
Cc1ccc(CN2CCSc3ccc(C(=O)N4CCN(c5ncccn5)CC4)cc32)cc1,-3.2,2.0,x,62.5*,x,-3.0
Cc1noc(C)c1C(=O)N1CCC1(C)C(=O)NS(=O)(=O)c1ccccc1C(F)(F)F (stereo not given),x,x,5.8,x,-2.3,x
CC(=O)/C=C/n1c(=S)oc2ccccc21,x,x,-4.2,70.0*,-4.9,2.2
COCCN1CCN(C(=O)c2cc(COc3cc(C)ccc3C)on2)CC1,-2.9,0.0,x,71.1*,x,-2.0
CCOC(=O)c1[nH]c2ccccc2c1NC(=O)Nc1ccc(OC)cc1,0.7,5.8,-6.5,84.8*,1.6,-8.4
CNC(=O)CSc1nnnn1-c1ccc2c(c1)OCCO2,-5.1,-4.5,-0.1,-27.8,-0.6,-0.3
Cc1nnsc1C(=O)N/N=C/c1ccccc1,-8.8,0.6,-2.1,-10.2,5.1,-0.4
COc1ccc2c(c1)CN1CN(Cc3ccc(F)cc3)S(=O)(=O)CC21 (stereo not given),x,x,2.7,x,4.3,x
O=C(CSc1nc2ccccc2s1)N1CCOCC1,-4.0,6.5,-7.2,-7.8,3.6,0.2
COc1ccc(C(=O)Nc2ccc(C3CC3(Cl)Cl)cc2)cc1 (stereo not given),-3.5,4.5,3.3,74.7*,1.8,2.8
COc1ccc(S(=O)(=O)N2CCC(c3nc4ccccc4o3)CC2)c(OC)c1,x,x,7.4,x,-3.7,x
CC1CCN(S(=O)(=O)c2nnc(NC(=O)c3cccc(Cl)c3)s2)CC1,0.7,-2.5,2.1,59.5*,-4.3,12.8
COc1ccc(COC[C@H](C)N2C[C@@H](C)[C@H](CN(C)S(=O)(=O)c3ccc(F)cc3)OCCCC[C@H](C)Oc3ccc(NC(=O)Nc4ccccc4)cc3C2=O)cc1,x,x,-0.8,x,-8.4,x
COC(=O)N/N=C(\C)c1cccs1,0.2,1.4,4.3,112.4*,-8.3,0.2
Cc1ccc(C(=O)COC(=O)CCN2C(=O)C3C4C=CC(C5CC45)C3C2=O)cc1 (stereo not given),-0.3,4.6,0.1,91.1*,6.1,-2.8
Cc1ccc(NS(=O)(=O)c2ccc(C(=O)Nc3nncs3)cc2)cc1,-1.9,-1.5,-3.5,110.5*,-3.1,3.8
COc1ccccc1CNC(=O)CCc1nnc2ccc(NCCCN3CCCC3=O)nn12,2.5,5.2,-9.0,98.8*,-5.4,0.5
N#CCC(=O)Nc1ccc(C(=O)OCC(=O)NNC(=O)c2cccs2)cc1,0.4,-0.1,-6.0,54.9*,-1.4,2.7
COc1cc2c3nnc(-c4ccc(F)cc4)c-3cn(Cc3cccc(F)c3)c2cc1OC,-62.7,48.5*,x,1.9,x,13.6
O=C(NCCc1ccc(F)cc1)c1cccc2c1C(=O)c1ccc(N3CCC(Cc4ccccc4)CC3)cc1S2(=O)=O,-178.5,117.0*,x,-177.4,x,173.6*
CC(C(=O)NCCN1CCOCC1)(c1ccccc1)c1ccccc1,-10.2,-1.8,-8.4,81.1*,3.9,2.9
SMILES,RTF Ca sens inh,RTF Ca sens act,Tn7 DDE FP,CRFBP-R2 block,Tn6 DDE FP,CRFBP-R2 agonist
CCC[C@H]1[C@@H](OC(=O)Oc2ccc([N+](=O)[O-])cc2)CC[C@@]23CCCN2C(=O)CCC[C@@H]13,x,x,3.8,x,1.8,x
CC(=O)N1CCc2ccc(S(=O)(=O)N3CCN(C)CC3)cc21,5.2,-5.0,6.2,-104.8,-8.8,203.0*
Cc1[nH]n(-c2ccccc2)c(=O)c1/C=N/NC(=O)c1cccc([N+](=O)[O-])c1,-12.0,0.1,1.7,42.6,-4.0,-1.7
CC(C)C(NC(=O)c1ccco1)C(=O)NC1CCCCCC1 (stereo not given),-8.0,2.8,-1.4,105.3*,-5.4,-0.4
CCCC(=O)OCCNc1cc(Sc2nc3ccccc3[nH]2)c2nonc2c1[N+](=O)[O-],4.5,5.4,-2.6,90.5*,-2.7,-3.0
COc1cc(/C=C2\SC(c3ccc(C)cc3)=NC2=O)cc(OC)c1OC,0.9,6.3,x,-116.9,x,42.3
C=CCn1c(SCC(=O)Nc2cccc(OC)c2)nnc1-c1cccnc1,-4.6,5.2,-6.4,-9.7,4.1,5.3
COc1ccc(CCNC(=O)c2cccc3c2C(=O)N(C2CCCCC2)C3)cc1OC,-7.0,-0.1,4.7,74.2*,6.3,-1.9
CCOc1ccc(S(=O)(=O)N2CN(c3cccc(C(C)=O)c3)c3nc4ccccc4nc32)cc1,3.0,-0.9,-1.7,51.7*,4.3,0.0
CC(=O)c1ccc(NC(=O)CSc2ccc(-c3ccc4c(c3)OCO4)nn2)cc1,-9.7,-0.3,-2.9,122.3*,3.7,-0.3
CCOC(=O)C1CCCN(C2CC(=O)N(c3ccccc3)C2=O)C1 (stereo not given),9.2,-4.9,-4.3,66.8*,-0.6,-2.2
COC(=O)[C@]12C=CCN1[C@H](c1ccc(OC)c(OC)c1)c1c(c3ccccc3n1S(=O)(=O)c1ccc(C)cc1)C2,x,x,-4.2,x,-1.6,x
COc1ccc(C2CC(=O)Oc3cc(O)ccc32)cc1 (stereo not given),-2.7,-2.6,0.8,6.1,-1.9,-1.4
Cc1cc(C)c(OCC(=O)Nc2ccccc2N2CCCCC2)c(C)c1,1.2,-10.2,1.1,-3.1,3.6,2.3
CCN(CC(=O)Nc1ccccc1C(F)(F)F)C(=O)c1cc(-c2ccccc2)nn1-c1ccccc1,0.7,-4.8,-0.8,18.1,-11.8,0.5
CN(C)C=Nc1c(Br)cc(Br)c2nonc12,-56.1,32.1*,-6.1,-66.3,-8.3,109.5*
CCN1CCN(c2cc(N3CCN(C(=O)c4ccco4)CC3)c3c4c(onc24)-c2ccccc2C3=O)CC1,3.2,1.6,x,-3.0,x,0.4
O=C(O)c1ccc(COc2ccc3c(c2)CCC3)cc1,9.7,0.6,-8.6,0.3,0.4,0.3
C=Cc1c(C)c2cc3[nH]c(cc4nc(cc5nc(cc1[nH]2)C(C)=C5CCC(=O)O)C(CCC(=O)O)=C4C)c(C)c3C=C,55.5*!,-10.7,-0.7,-33.3,31.1*,-2.4
O=C1CCCC(O)=C1N=Nc1ccc(C(=O)O)cc1,11.9,-13.8,-1.6,6.2,-6.6,-0.9
COc1ccc(CCNC(=O)CCCCCNc2nc(=S)[nH]c3ccccc23)cc1OC,2.9,-7.6,-1.4,7.5,1.5,-2.9
CCN(CC)c1ccc2cc(S(=O)(=O)c3ccc(C)cc3)c(=O)oc2c1,-39.5,53.1*,-2.6,-157.4,3.6,147.1*
CC(C)(C)c1n[nH]c(=S)n(/N=C/c2cccs2)c1=O,-14.1,5.8,6.4,-15.3,6.0,-0.8
